{"source": "paper PMC3367325", "about": "(Journal of Natural Products, 2012)", "key": {"[1]": {"target": "T1, human 20S proteasome (CT-L activity) (Homo sapiens, UniProt P28074)"}, "[2]": {"target": "T1, human 20S proteasome (CT-L activity)", "assay": "Chymotryptic-like", "format": "biochemical", "conditions": "purified human 20S proteasome"}, "[3]": {"test_system": "alpha(2B) adrenoceptor", "conditions": "cited from earlier work"}, "[4]": {"target": "human 20S proteasome (T-L activity) (Homo sapiens, UniProt Q99436)", "assay": "Tryptic-like", "format": "biochemical", "conditions": "purified human 20S proteasome"}, "[5]": {"assay": "Aggregation assay", "format": "physicochemical", "conditions": "1 to 10 µM"}, "[6]": {"target": "T1, human 20S proteasome (CT-L activity)", "assay": "IC50 pre- and post-centrifugation of palau’amine in reaction buffer", "format": "biochemical", "conditions": "15,000g for 30 min, supernatant", "how_it_was_run": "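Test compound in reaction buffer was spun at 15000g for 30 min, and the IC50 was compared with that of unspun material. CT-L assay: 1 nM purified human 20S proteasome in 50 mM Tris-HCl pH 7.5 with 0.03% SDS and Suc-LLVY-AMC at its Km, at 37 °C. AMC fluorescence (ex 380/em 460 nm) was read each minute for 30 min, and the maximal rate gave activity.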"}, "[7]": {"test_system": "HeLa cells", "assay": "Accumulation of ubiquitinylated proteins, confocal microscopy", "format": "cell-based, human", "conditions": "1.0 µM, 2 h, versus vehicle, p =0.001"}, "[8]": {"conditions": "pH of greater than seven; has been reported, no reference given; cited from earlier work"}}, "note": "Where two headings read alike, the source gives them in different places. Peptide text beside a SMILES is read from it. * marks the point of attachment. Cbz = O=C(OCc1ccccc1)*"}
{"molecule": "CC(C)C[C@@H](C=O)NC(=O)[C@H](CC(C)C)NC(=O)[C@H](CC(C)C)NC(=O)OCc1ccccc1", "note": "[MG-132, reference compound] (Cbz-Leu-Leu-Leu-aldehyde)", "values": [{"measurement": "CT-L proteolytic activity of 20S proteasome post-washing", "setting": "[1]", "value": "almost completely restored"}, {"measurement": "CT-L proteolytic activity of 20S proteasome pre-washing", "setting": "[1]", "value": "completely abrogated"}]}
{"molecule": "O=c1c2cc(Br)c(Br)n2cc2n1CCC2", "note": "[compound 4]", "values": [{"measurement": "Inhibition of the proteasome (all activities)", "setting": "[2]", "value": "devoid of all activity"}]}
{"molecule": "NC1=N[C@]23CCCN2C(=O)c2cc(Br)c(Br)n2[C@@H]3N1", "note": "(racemic) [(±) -2, ±-dibromophakellin]", "values": [{"measurement": "Activity against the alpha(2B) adrenoceptor", "setting": "[3]", "value": "agonist activity"}]}
{"molecule": "NC[C@@H]1[C@H]2CN3C(=O)c4cccn4[C@@H]4NC(N)=N[C@@]43[C@@H]2[C@]2(N=C(N)N[C@H]2O)[C@H]1Cl.O=C(O)C(F)(F)F", "note": "(racemic) [(±) - 1, palau’amine]", "values": [{"measurement": "Effect on T-L activity of the proteasome", "setting": "[4]", "value": "did not affect"}, {"measurement": "Formation of aggregates", "setting": "[5]", "value": "not to form aggregates"}, {"measurement": "Change in CT-L IC50 post-centrifugation versus pre-centrifugation", "setting": "[6]", "value": "no significant change"}, {"measurement": "Accumulation of ubiquitinylated proteins (ubiquitin-Alexa 546 red fluorescence)", "setting": "[7]", "value": "robust increase"}, {"measurement": "CT-L proteolytic activity of 20S proteasome pre-washing", "setting": "[1]; 1 µM MG-132, 1 µM epoxomicin, 10 µM palau’amine, 1 nM 20S", "value": "complete abrogation"}, {"measurement": "Binding mechanism to the 20S proteasome", "setting": "[1]; kinetic analysis and washing experiments", "value": "irreversible-type"}, {"measurement": "CT-L proteolytic activity of 20S proteasome post-washing", "setting": "[1]; washed with 500 volumes of reaction buffer", "value": "complete abrogation"}, {"measurement": "Stability at pH greater than seven (reported)", "setting": "[8]", "value": "unstable"}]}
